Results from ChEMBL document CHEMBL3868590, “Quambalarine B, a Secondary Metabolite from Quambalaria cyanescens with Potential Anticancer Properties” (J Nat Prod, 2016).
Values belong to the compound of their own block, whether it stands above or below them.

How the values were obtained:
REH [1] = assay: Cytostatic activity against eFluor670-labelled human REH cells assessed as live cells at 20 ng/ml measured on day 2 by Hoechst-33258 staining-based FACS analysis (reference value: 90.8%); assay type: functional
REH [2] = assay: Cytostatic activity against eFluor670-labelled human REH cells assessed as live cells at 20 ng/ml measured on day 5 by Hoechst-33258 staining-based FACS analysis (reference value: 85.6%); assay type: functional
REH [3] = assay: Cytostatic activity against eFluor670-labelled human REH cells assessed as live cells at 20 ng/ml measured on day 4 by Hoechst-33258 staining-based FACS analysis (reference value: 88%); assay type: functional
NALM-6 [4] = assay: Cytostatic activity against eFluor670-labelled human NALM6 cells assessed as live cells at 5 ng/ml measured on day 3 by Hoechst-33258 staining-based FACS analysis (reference value: 98.6%); assay type: functional
NALM-6 [5] = assay: Cytostatic activity against eFluor670-labelled human NALM6 cells assessed as live cells at 5 ng/ml measured on day 2 by Hoechst-33258 staining-based FACS analysis (reference value: 97.7%); assay type: functional
Jurkat [6] = assay: Cytostatic activity against eFluor670-labelled human Jurkat cells assessed as live cells at 10 ng/ml measured on day 3 post dose by Hoechst-33258 staining-based FACS analysis (reference value: 98.3%); assay type: functional
REH [7] = assay: Cytostatic activity against eFluor670-labelled human REH cells assessed as live cells at 20 ng/ml measured immediately after compound addition by Hoechst-33258 staining-based FACS analysis (reference value: 44.1%); assay type: functional
NALM-6 [8] = assay: Cytostatic activity against eFluor670-labelled human NALM6 cells assessed as live cells at 5 ng/ml measured on day 4 by Hoechst-33258 staining-based FACS analysis (reference value: 98.6%); assay type: functional
NALM-6 [9] = assay: Cytostatic activity against eFluor670-labelled human NALM6 cells assessed as live cells at 5 ng/ml measured immediately after compound addition by Hoechst-33258 staining-based FACS analysis (reference value: 95.8%); assay type: functional
[10] = Cytotoxicity against PHA/LPS-stimulated CD3-positive T-lymphocytes in eFluor-670-labeled human PBMC assessed as divided cells at 5 ng/ml administered post 18 hrs of PHA/LPS-stimulation measured after 72 hrs by Hoechst-33258 staining-based FACS analysis (reference value: 24.2%); assay type: toxicity; conditions: t-cell
How it was run: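 PBMC were labelled with 1 μmol/L CPD, stimulated with PHA (5 μg/mL) plus LPS (1 μg/mL), and seeded at 3 × 10^5 cells/well in 300 μL. Compound was added after 18 h and left for 72 h. Cells were stained with anti-CD3. Unstimulated cells set the CPD+ gate. Proliferation index, division index and % divided were calculated for CPD+CD3+ Hoechst-negative cells.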

NALM-6 [11] = assay: Cytostatic activity against eFluor670-labelled human NALM6 cells assessed as live cells at 5 ng/ml measured on day 5 by Hoechst-33258 staining-based FACS analysis (reference value: 98.6%); assay type: functional
NALM-6 [12] = assay: Cytostatic activity against eFluor670-labelled human NALM6 cells assessed as live cells at 5 ng/ml measured on day 1 by Hoechst-33258 staining-based FACS analysis (reference value: 95.5%); assay type: functional
Jurkat [13] = assay: Cytostatic activity against eFluor670-labelled human Jurkat cells assessed as live cells at 10 ng/ml measured on day 2 post dose by Hoechst-33258 staining-based FACS analysis (reference value: 97%); assay type: functional
REH [14] = assay: Cytostatic activity against eFluor670-labelled human REH cells assessed as live cells at 20 ng/ml measured on day 1 by Hoechst-33258 staining-based FACS analysis (reference value: 89.8%); assay type: functional
Jurkat [15] = assay: Cytostatic activity against eFluor670-labelled human Jurkat cells assessed as live cells at 10 ng/ml measured on day 1 post dose by Hoechst-33258 staining-based FACS analysis (reference value: 98.2%); assay type: functional
Jurkat [16] = assay: Cytostatic activity against eFluor670-labelled human Jurkat cells assessed as live cells at 10 ng/ml measured on day 4 post dose by Hoechst-33258 staining-based FACS analysis (reference value: 97.3%); assay type: functional
Jurkat [17] = assay: Cytostatic activity against eFluor670-labelled human Jurkat cells assessed as live cells at 10 ng/ml measured on day 5 post dose by Hoechst-33258 staining-based FACS analysis (reference value: 97%); assay type: functional
Jurkat [18] = assay: Cytostatic activity against eFluor670-labelled human Jurkat cells assessed as live cells at 10 ng/ml measured immediately after compound addition by Hoechst-33258 staining-based FACS analysis (reference value: 98.2%); assay type: functional
[19] = Cmax in human; assay type: ADME

SMILES: COc1cccc2c1C(=O)c1c(O)c3c(c(O)c1C2=O)C[C@@](O)(C(=O)CO)C[C@@H]3O[C@H]1C[C@H](N)[C@H](O)[C@H](C)O1 [DOXORUBICIN]
Activity (REH [1]): 26.7%
Activity (REH [2]): 1.19%
Activity (REH [3]): 2.72%
Activity (NALM-6 [4]): 96.3%
Activity (NALM-6 [5]): 96.5%
Activity (Jurkat [6]): 42.8%
Activity (REH [7]): 44.1%
Activity (NALM-6 [8]): 93.8%
Activity (NALM-6 [9]): 95.8%
Activity [10]: 18.1%
Activity (NALM-6 [11]): 87.8%
Activity (NALM-6 [12]): 95.2%
Activity (Jurkat [13]): 78.5%
Activity (REH [14]): 73.5%
Activity (Jurkat [15]): 97%
Activity (Jurkat [16]): 9.46%
Activity (Jurkat [17]): 10.5%
Activity (Jurkat [18]): 98.2%

Cmax [19]: > 1000 µM
SMILES: CN(Cc1cnc2nc(N)nc(N)c2n1)c1ccc(C(=O)N[C@@H](CCC(=O)O)C(=O)O)cc1 [METHOTREXATE]
